Assay outcomes as filed in PubChem.
TROY NFkB inh = blocks TROY-dependent signaling in reporter cells; Q293 LMP1-TROYcd NF-kB luciferase reporter, 4 h; inhibition, % at 10 µM; actives 0.98% (n = 360,000); AID 1347056;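 active means compounds whose plate-normalised and pattern-corrected inhibition of the luciferase reporter signal at the single screening dose is 50% or more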
NR2E3 ag-1 = NR2E3 (human) agonism | Q9Y5X4 | GST-NR2E3/biotin-RetCOR TR-FRET, 1536-well | inhibition of corepressor binding, % at 4.78 µM | actives 0.12% (n = 320,000);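 active means percent inhibition above the cutoff of mean plus 3 SD of all tested compounds, set per screening campaign, cut at about 20% in these data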;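 further: 0% = DMSO wells and 100% = biotin wells as full block of FRET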
Target sequence (Q9Y5X4 whole entry, looked up): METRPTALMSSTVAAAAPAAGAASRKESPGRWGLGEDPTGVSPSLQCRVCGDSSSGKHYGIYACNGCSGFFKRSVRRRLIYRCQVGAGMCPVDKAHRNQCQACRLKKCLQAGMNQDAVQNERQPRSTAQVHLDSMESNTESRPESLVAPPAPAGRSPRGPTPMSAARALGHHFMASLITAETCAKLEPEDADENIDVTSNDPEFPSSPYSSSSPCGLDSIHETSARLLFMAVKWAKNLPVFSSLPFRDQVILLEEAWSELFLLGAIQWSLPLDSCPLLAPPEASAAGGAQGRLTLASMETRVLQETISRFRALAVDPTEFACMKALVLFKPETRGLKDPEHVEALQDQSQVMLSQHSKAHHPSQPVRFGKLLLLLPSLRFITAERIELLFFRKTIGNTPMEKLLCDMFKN
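Test system – NR2E3–RetCOR corepressor complex · Quantity – NR2E3 fusion 1.35 nM · Buffer or medium – Tris pH 7.5 · Incubation – Compound–protein incubation for 5 h at 4 °C · Technique – TR-FRET, Eu(K)-anti-GST donor, streptavidin-D2 acceptor, ex 340, em 617/671 nm · Evaluation – percent inhibition of 671/617 nm emission ratio versus biotin and DMSO controls · Plate – 1536-well format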
EBV LMP1 NFkB = inhibitors of Epstein-Barr LMP1-induced NF-kappaB reporter; LMP1-induced NF-kappaB luciferase reporter cells, luminescence; inhibition, % at 12.5 µM; actives 0.69% (n = 350,000); in the data active means inhibition above about 41%;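 further: 0% = neutral control wells and 100% = reference inhibitor control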
NR2E3 ag-2 = agonists of human NR2E3 nuclear receptor. Q9Y5X4. CHO-S Gal4-NCOR/VP16-NR2E3 two-hybrid, luciferase. inhibition of corepressor binding, % at 3.98 µM. actives 0.35% (n = 360,000). AID 602229;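 active means inhibition above the mean of all tested compounds plus 3 SD, cut at about 70% in these data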;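 further: 0% = DMSO with NR2E3 transfected cells and 100% = cells lacking NR2E3 construct; higher means lower luciferase signal from less NR2E3 corepressor binding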
HIF activator = HIF pathway transcriptional activation. U2OS HRE-luciferase reporter, luminescence; normalized: DMSO 0%, desferrioxamine 100%. activation, % at 7.5 µM (by protocol). actives 0.32% (n = 300,000);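 active means mean activation of at least 10% of the iron chelator positive control signal, with at least half of replicates also reaching 10%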
Numbers without * were called inactive; ! = not active in a repeat. A selection: hits, their analogues and other compounds. The true share with any hit is near 2%.

What do the screens show for `COC(=O)c1sccc1N/N=C/c1cccc(Oc2ccccc2)c1`?
TROY NFkB inh: 70.6*; NR2E3 ag-1: -2.0; EBV LMP1 NFkB: -23.8; NR2E3 ag-2: -76.5; HIF activator: 0.1

What do the screens show for `Fc1ccc(-c2nc3c4ccccc4ccn3c2Cc2ccccc2C(F)(F)F)cc1`?
TROY NFkB inh: 58.8*; NR2E3 ag-2: -54.6

How did O=C(Nc1ccccc1O)c1ccc(NS(=O)(=O)c2cccc3cccnc23)cc1 do in these assays?
TROY NFkB inh: -0.6; NR2E3 ag-1: 1.3; EBV LMP1 NFkB: 47.1*; NR2E3 ag-2: -73.9; HIF activator: 127.3*

Results for Cc1cc(C)cc(NC(=O)Nc2ccc3c(c2)N(C)C(=O)CS3)c1 ?
TROY NFkB inh: 32.0; NR2E3 ag-1: 3.8; EBV LMP1 NFkB: -3.2; NR2E3 ag-2: -10.5

Results for Cc1ccc(-c2csc(N3CCC(C(N)=O)CC3)n2)cc1 ?
TROY NFkB inh: -69.0; NR2E3 ag-1: 3.3; EBV LMP1 NFkB: -10.6; NR2E3 ag-2: -115.2

Results for Cn1nc(C(=O)NCCCN2CCCCC2)c2c1-c1ccccc1S(=O)(=O)C2 ?
TROY NFkB inh: -7.0; NR2E3 ag-1: -0.3; EBV LMP1 NFkB: -10.3; NR2E3 ag-2: -11.8; HIF activator: 18.8*

Results for COc1ccc(/C=N/Nc2nccnc2Cl)c(OC)c1 ?
TROY NFkB inh: -33.9; NR2E3 ag-1: -6.5; EBV LMP1 NFkB: -18.9; NR2E3 ag-2: -71.8; HIF activator: 2.6

How did COC(=O)c1sccc1N/N=C/c1cccc(OC)c1O do in these assays?
TROY NFkB inh: 42.8; NR2E3 ag-1: -0.6; EBV LMP1 NFkB: 11.1; NR2E3 ag-2: -183.1; HIF activator: -3.2

How did CC(=O)c1ccc(Nc2nc(C(N)COCc3ccccc3)cs2)cc1 (configuration not stated) do in these assays?
TROY NFkB inh: 3.1; NR2E3 ag-2: -2.2

Results for Cc1ccc(/C=N/Nc2cccc(C(=O)O)c2)s1 ?
TROY NFkB inh: -25.3; NR2E3 ag-1: -5.6; EBV LMP1 NFkB: 13.8; NR2E3 ag-2: -124.7; HIF activator: -1.5

Results for CC1(C(=O)Nc2ccc3c(c2)OCO3)CC1(Cl)Cl (configuration not stated) ?
TROY NFkB inh: -20.4; NR2E3 ag-1: -2.5; EBV LMP1 NFkB: -10.9; NR2E3 ag-2: -2.2; HIF activator: 0.9

Results for COc1ccc(NC(=O)/C(Cl)=C(/Cl)S(=O)(=O)Cc2ccc(C)cc2)cn1 ?
TROY NFkB inh: 85.5*; EBV LMP1 NFkB: 86.7*; NR2E3 ag-2: 86.2*; HIF activator: -4.8

What do the screens show for `CCOC(=O)N1CCC(n2c(=S)[nH]c3ccccc3c2=O)CC1`?
TROY NFkB inh: 3.0; NR2E3 ag-1: 2.4; EBV LMP1 NFkB: 65.9*; NR2E3 ag-2: 5.3; HIF activator: -0.5

How did COc1ccccc1NS(=O)(=O)c1cccc(NC(=O)Nc2cccc(Cl)c2)c1 do in these assays?
TROY NFkB inh: 51.0*; NR2E3 ag-1: -0.6; EBV LMP1 NFkB: 8.0; NR2E3 ag-2: -13.5; HIF activator: -0.6

Results for O=C(NNc1nc2ccccc2s1)Nc1ccc(Cl)c(Cl)c1 ?
TROY NFkB inh: 82.2*; NR2E3 ag-1: 2.6; EBV LMP1 NFkB: -2.6; NR2E3 ag-2: -20.2; HIF activator: 0.3

How did CCOc1cc(-c2sc(Nc3ccccc3)n[n+]2C)ccc1OC do in these assays?
TROY NFkB inh: -1.1; NR2E3 ag-1: 1.7; EBV LMP1 NFkB: 80.7*; NR2E3 ag-2: -32.5; HIF activator: 0.0

How did CCOc1cc(/C=C2/C(=N)N3N=C(CC)SC3=NC2=O)ccc1OC(=O)c1ccco1 do in these assays?
TROY NFkB inh: 17.5; NR2E3 ag-1: 2.8; EBV LMP1 NFkB: 42.7*; NR2E3 ag-2: -19.1; HIF activator: -0.7

How did Cc1cc(C)c(C#N)c(SCc2cn3ccccc3n2)n1 do in these assays?
TROY NFkB inh: 53.6*; NR2E3 ag-1: -1.0; EBV LMP1 NFkB: 17.1; NR2E3 ag-2: -0.5; HIF activator: 2.1

How did COc1cccc2c1C(=O)c1c(O)c3c(c(O)c1C2=O)C[C@@](O)(C(C)=O)C[C@@H]3O[C@H]1C[C@H](N)[C@H](O)[C@H](C)O1 do in these assays?
TROY NFkB inh: 69.4*; EBV LMP1 NFkB: 90.9*; NR2E3 ag-2: -86.2

Results for C[C@H]1CN([C@@H](C)CO)C(=O)c2cc(NC(=O)C3CCCCC3)ccc2O[C@H]1CN(C)CC1CCCCC1 ?
TROY NFkB inh: 3.5; EBV LMP1 NFkB: 0.9; NR2E3 ag-2: 3.2

What do the screens show for `Cc1ccc(C)c(-n2nnnc2Sc2nnnn2-c2ccccc2)c1`?
TROY NFkB inh: 53.1*; NR2E3 ag-1: 3.8; EBV LMP1 NFkB: 13.1; NR2E3 ag-2: -6.1; HIF activator: inconclusive

Results for Cc1cccc(-n2c(O)c(C=Nc3c(C)n(C)n(-c4ccccc4)c3=O)c3ccccc3c2=O)n1 ?
TROY NFkB inh: 0.4; NR2E3 ag-1: 2.5; EBV LMP1 NFkB: 58.1*!; NR2E3 ag-2: -39.6; HIF activator: -0.6

What do the screens show for `CCCc1cc(C(=O)Nc2ccc(C(=O)c3ccc(F)cc3)cc2)n(C)n1`?
TROY NFkB inh: 58.7*; NR2E3 ag-1: -0.6; EBV LMP1 NFkB: 26.8; NR2E3 ag-2: 28.4; HIF activator: 0.0

What do the screens show for `COC(=O)[C@]12CCCCC=C1N(CCC1=CCCCC1)C(=O)[C@H](CC(=O)N1CCCCC1)C2`?
TROY NFkB inh: 4.5; NR2E3 ag-2: -8.9

Results for CCC1CCc2sc(C(=O)O)cc2C1 (configuration not stated) ?
TROY NFkB inh: 14.9; NR2E3 ag-1: -0.2; EBV LMP1 NFkB: 0.4; NR2E3 ag-2: -8.3; HIF activator: 64.9*

What do the screens show for `COc1cccc(/C=N/Nc2nccnc2Cl)c1O`?
TROY NFkB inh: 46.3; EBV LMP1 NFkB: 72.3*; NR2E3 ag-2: -158.6; HIF activator: 30.6*

What do the screens show for `Cc1nc(SCC(=O)Nc2nccs2)c(C#N)c(C)c1C`?
TROY NFkB inh: 72.7*; NR2E3 ag-1: 5.6; EBV LMP1 NFkB: inconclusive; NR2E3 ag-2: 6.4

Results for CC[C@H](C)C(C(=O)N1CCN(C(=O)OC(C)(C)C)CC1)n1cc(C(CC(C)C)NC(=O)OC(C)(C)C)nn1 (some centres not stated) ?
TROY NFkB inh: -10.4; NR2E3 ag-1: 4.7; EBV LMP1 NFkB: -4.9; NR2E3 ag-2: 6.4; HIF activator: -0.7

Results for O=C(N/N=C/c1cc([N+](=O)[O-])ccc1O)c1cc(-c2ccccc2)nc2ccccc12 ?
TROY NFkB inh: 22.0; NR2E3 ag-1: 0.6; EBV LMP1 NFkB: 3.6; NR2E3 ag-2: -3.6; HIF activator: 19.8*

Results for COc1ccc(-c2nc3c4ccccc4ccn3c2Cc2ccccc2)cc1OC ?
TROY NFkB inh: -24.5; NR2E3 ag-2: -88.0

What do the screens show for `CCOC(=O)CN(C(=O)CSc1nnc(-c2ccncc2)n1CCCOC)c1ccccc1`?
TROY NFkB inh: 57.6*; NR2E3 ag-1: -3.2; EBV LMP1 NFkB: 0.6; NR2E3 ag-2: -19.4; HIF activator: -0.2

How did COc1ccc(OC)c2c1C(=O)c1ccccc1C2=O do in these assays?
NR2E3 ag-1: -4.2; HIF activator: -0.8
